The results in this text go back to PubChem BioAssay AID602319 (The Scripps Research Institute Molecular Screening Center, 2012).

Calls of active or inactive are those of the source.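 The calls were made as follows: active = inhibition of at least 50% at 0.01 µM compound; inactive = the rest.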

Broadly, the inhibition is the change of the read-out against control, counted positive when it falls.

The target in the assay is Monoacylglycerol lipase ABHD6 (Mus musculus) (UniProt Q8R2Y0). The experiment in a line: ABHD6 inhibition in mouse proteome, late-stage follow-up, selectivity assay for DAGLb inhibitor project, biochemical, gel-based competitive ABPP, fluorescence, in vitro (AID 602319). Conditions: Neuro-2A membrane proteome, HT-01 probe, stronger effect = higher value. A digest of the protocol: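 Material – Neuro-2A cell membrane proteome, native mouse ABHD6 · Medium – DPBS · Reagent – HT-01 probe at 1 µM · Times – compound preincubation 30 min, probe labelling 30 min, 37 °C · Measured by – SDS-PAGE with in-gel fluorescence scan, band integrated optical density · Controls – DMSO-only high control, blank gel region as low control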
Monoacylglycerol lipase ABHD6 (Mus musculus), sequence (Q8R2Y0 whole entry, looked up): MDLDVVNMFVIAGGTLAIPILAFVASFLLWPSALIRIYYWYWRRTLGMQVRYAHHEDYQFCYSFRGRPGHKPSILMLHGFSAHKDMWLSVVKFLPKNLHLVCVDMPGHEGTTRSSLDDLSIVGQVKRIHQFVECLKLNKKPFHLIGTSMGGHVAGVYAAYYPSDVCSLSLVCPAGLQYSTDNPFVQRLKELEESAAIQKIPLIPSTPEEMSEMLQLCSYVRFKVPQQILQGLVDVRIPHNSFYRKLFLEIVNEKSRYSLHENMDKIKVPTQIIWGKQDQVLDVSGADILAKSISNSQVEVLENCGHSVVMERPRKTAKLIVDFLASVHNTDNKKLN

As for `COc1ccccc1-c1ccc(-c2cn(C(=O)N3CCCC(Cc4ccccc4)C3)nn2)cc1` (centres undefined), the inhibition by setting is: (ABHD6 inhibition, at 0.001 µM) 53%; (at 0.01 µM) 100%.
For `O=C(N1CCCCC1Cc1ccccc1)n1cc(-c2ccc(-c3cccc(CO)c3)cc2)nn1` (centres undefined) the same measures were 41% and 90%.
Turning to `COc1ccccc1-c1ccc(-c2cn(C(=O)N3CCC(Cc4ccccc4)CC3)nn2)cc1`, the inhibition is 78% (ABHD6 inhibition, at 0.001 µM) and 100% (at 0.01 µM).
As to `O=C(c1ccc(-c2ccc(-c3cn(C(=O)N4CCCCC4Cc4ccccc4)nn3)cc2)cc1)N1CCCCC1` (centres undefined), the inhibition by setting is: (ABHD6 inhibition, at 0.001 µM) 9%; (at 0.01 µM) 79%.
Turning to `O=C(N1CCCCC1c1ccccc1)n1cc(-c2ccc(-c3ccccc3CO)cc2)nn1` (centres undefined), the inhibition by setting is: (ABHD6 inhibition, at 0.001 µM) 38%; (at 0.01 µM) 98%.
With `O=C(O)c1cccc(-c2ccc(-c3cn(C(=O)N4CCCCC4c4ccccc4)nn3)cc2)c1` (centres undefined), the inhibition by setting is: (ABHD6 inhibition, at 0.001 µM) 36%; (at 0.01 µM) 100%.
For `O=C(N1CCCCC1CCc1ccccc1)n1cc(-c2ccc(-c3ccccc3)cc2)nn1` (centres undefined), the inhibition is 21% (ABHD6 inhibition, at 0.001 µM) and 40% (inactive) (at 0.01 µM).
As for `O=C(N1CCCCC1c1ccccc1)n1cc(-c2ccc(-c3ccc(CO)cc3)cc2)nn1` (centres undefined), the inhibition is 18% (ABHD6 inhibition, at 0.001 µM) and 47% (inactive) (at 0.01 µM).
Take `COc1ccccc1-c1ccc(-c2cn(C(=O)N3CCCCC3c3ccccc3)nn2)cc1` (centres undefined): the inhibition by setting is: (ABHD6 inhibition, at 0.001 µM) 32%; (at 0.01 µM) 90%.
Consider `O=C(N1CCCCC1c1ccccc1)n1cc(C(O)(c2ccccc2)c2ccccc2)nn1` (centres undefined), for which the inhibition reads like this: (ABHD6 inhibition, at 0.001 µM) 32%; (at 0.01 µM) 47% (inactive).
As for `COc1ccccc1-c1ccc(-c2cn(C(=O)N3CCCCC3CCc3ccccc3)nn2)cc1` (centres undefined), the inhibition (ABHD6 inhibition, at 0.001 µM) was 27% and the inhibition (at 0.01 µM) was 70%.
For `O=C(N1CCCCC1c1ccccc1)n1cc(-c2ccc(-c3ccccc3)cc2)nn1` (centres undefined), the inhibition (ABHD6 inhibition, at 0.001 µM) was found to be 18% and the inhibition (at 0.01 µM) was 66%.
Consider `O=C(O)c1ccc(-c2ccc(-c3cn(C(=O)N4CCCCC4CCc4ccccc4)nn3)cc2)cc1` (centres undefined), for which the inhibition runs as follows: (ABHD6 inhibition, at 0.001 µM) 7%; (at 0.01 µM) 10% (inactive).
Turning to `COc1ccc(-c2ccc(-c3cn(C(=O)N4CCCCC4c4ccccc4)nn3)cc2)cc1` (centres undefined), the inhibition is 8% (ABHD6 inhibition, at 0.001 µM) and 18% (inactive) (at 0.01 µM).
`O=C(O)c1cccc(-c2ccc(-c3cn(C(=O)N4CCCCC4CCc4ccccc4)nn3)cc2)c1` (centres undefined): the inhibition was 33% (ABHD6 inhibition, at 0.001 µM) and 94% (at 0.01 µM).
For `NC(=O)c1ccc(-c2ccc(-c3cn(C(=O)N4CCCCC4c4ccccc4)nn3)cc2)cc1` (centres undefined) the same measures were 17% and 27% (inactive).
As for `O=C(c1ccc(-c2ccc(-c3cn(C(=O)N4CCCCC4c4ccccc4)nn3)cc2)cc1)N1CCCCC1` (centres undefined), the inhibition by setting is: (ABHD6 inhibition, at 0.001 µM) 35%; (at 0.01 µM) 94%.
